Xi reactivation: activators of X-chromosome reactivation in mouse fibroblasts; XiGFP mouse fibroblasts, % GFP-positive cells imaging, 3 d; cells co-treated with 5-aza-dC sensitizer; scaled so ellipticine positive control = 100%; activation, % at 7.58 µM; hit rate 0.055% among 360,000;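 active means mean normalized replicate activation at least 10% and every replicate at or above 10%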;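 further: 0% = median of on-plate neutral control wells and 100% = ellipticine 6 µM median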
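System: XiGFP fibroblasts, SV40-immortalized. Medium: DMEM plus 5-aza-dC sensitizer. Doses: single point. Timing: 3 d treatment, 15 min room-temperature fixation. Control set: ellipticine 6 µM.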
S100A4 inh HTS: inhibitors of human S100A4 binding to myosin IIA peptide. P26447. S100A4/TAMRA-MyoIIA peptide fluorescence polarization. inhibition, % at 10.7 µM. hit rate 0.14% among 360,000;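 active means mean inhibition of at least 70% across replicates, with every replicate also reaching that level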
Target sequence (P26447 whole entry, looked up): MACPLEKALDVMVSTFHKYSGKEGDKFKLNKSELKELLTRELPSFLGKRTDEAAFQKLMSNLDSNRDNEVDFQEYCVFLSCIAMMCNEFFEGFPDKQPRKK
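incubation = readout 5 min after mixing, signal stable up to 60 min | system = S100A4 monomer protein | buffer or medium = HEPES pH 7.2 with CaCl2, KCl, NaCl, DTT, Triton | benchmarks = neutral control DMSO, positive control TFP | also added = fluorescent myosin IIA peptide, 5 nM | compound dosing = one concentration per compound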
RAD52 inh: RAD52 (human) annealing inhibition; inhibition, % at 18.7 µM; hit rate 0.46% among 360,000; recombinant RAD52 DNA annealing, FRET fluorescence; P43351;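 active means every replicate showing at least 50% inhibition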
RAD54 branch: RAD54 (human) branch migration inhibition. inhibition, % at 10.4 µM. RAD54 Holliday junction branch migration, FAM/BHQ fluorescence. hit rate 0.14% among 360,000;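 active means mean normalized replicate activity at least 40 and at least half of replicates scoring 40 or more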;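 further: 0% = median of neutral control wells and 100% = median of positive control wells; inhibitors cause a drop in the FAM fluorescence signal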
CASP6 VEID inh: caspase-6 (human) enzyme inhibition; P55212; purified caspase-6, Z-VEID-R110 cleavage fluorescence; inhibition, % at 12.5 µM; hit rate 0.53% among 350,000; AID 686996;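 active means mean inhibition across replicates at least about 35%, with every replicate also reaching that limit, limit read from the data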;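 further: 0% = median of neutral control wells and 100% = no fluorescence left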
Target sequence (P55212 24-179 limits assumed): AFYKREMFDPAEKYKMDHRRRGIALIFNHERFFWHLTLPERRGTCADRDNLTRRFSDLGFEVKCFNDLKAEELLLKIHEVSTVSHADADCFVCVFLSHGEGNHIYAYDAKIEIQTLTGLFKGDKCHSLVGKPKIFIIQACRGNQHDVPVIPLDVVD
Target sequence (P55212 194-293 limits assumed): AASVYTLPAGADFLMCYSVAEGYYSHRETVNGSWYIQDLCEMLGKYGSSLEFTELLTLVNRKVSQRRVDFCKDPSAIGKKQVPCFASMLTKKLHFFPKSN
AF4-AF9 inh: MLL-AF4/AF9 protein interaction inhibition; AlphaScreen, biotin-AF4 peptide binding to FLAG-AF9; inhibition, % at 10 µM; hit rate 0.47% among 350,000; AID 651704;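 active means every replicate reaching a set inhibition limit, whatever the replicate mean, cut at about 25% in these data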;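 further: 0% = plate neutral control median and 100% = total signal loss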
* marks the source's active call; other numbers are inactive results. A selection: hits, their analogues and other compounds. The true share with any hit is near 1.3%.

Screening CCC(=O)N(C)C[C@@H]1Oc2cc(C#CC3CC3)ccc2S(=O)(=O)N([C@@H](C)CO)C[C@H]1C returned Xi reactivation -0.7, S100A4 inh HTS 4.5, RAD52 inh 1.9, RAD54 branch -9.1, CASP6 VEID inh 0.3 and AF4-AF9 inh -4.3.
`CN1C(=O)c2cc(NC(=O)NCc3ccccc3)ccc2OC[C@H]2O[C@@H](CC(=O)O)CC[C@@H]21` gave Xi reactivation 0.2, S100A4 inh HTS 6.4, RAD52 inh -4.8, RAD54 branch 0.3, CASP6 VEID inh -3.2 and AF4-AF9 inh -0.7.
CCN(CC)c1ccc2nc3ccc(N)cc3[n+](-c3ccccc3)c2c1 was read as Xi reactivation 0.2, S100A4 inh HTS active, RAD52 inh -308.9, RAD54 branch 85.0*, CASP6 VEID inh 28.8 and AF4-AF9 inh 49.8*.
Screening C/C=C/c1ccc([C@H]2[C@@H](CO)N3C(=O)CN(C(=O)Nc4cccc(OC)c4)C[C@@H]23)cc1 returned Xi reactivation 0.0, S100A4 inh HTS 6.8, RAD52 inh 17.5, CASP6 VEID inh 1.6 and AF4-AF9 inh -0.1.
Screening CCCCn1c(NCc2ccc(N(C)C)cc2)nc2ccccc21 returned Xi reactivation -0.1, S100A4 inh HTS 0.1, RAD52 inh -18.6, RAD54 branch 3.9, CASP6 VEID inh 0.3 and AF4-AF9 inh 28.9*.
CC(NC(=O)C=Cc1ccco1)C(=O)NC(Cc1ccccc1)C(N)=O (stereo not given) was read as Xi reactivation 0.0, S100A4 inh HTS 22.8, RAD52 inh -36.2, CASP6 VEID inh 46.1* and AF4-AF9 inh -4.0.
For COc1ccc(NS(=O)(=O)c2ccc(C)c(NC(=O)CN3C(=O)NC4(CCCC4)C3=O)c2)cc1 the results were Xi reactivation 0.3, S100A4 inh HTS -10.3, RAD52 inh 24.2, RAD54 branch 4.3, CASP6 VEID inh -301.8 and AF4-AF9 inh 40.8*.
For C[C@@H]1CCCCO[C@H](CN(C)Cc2ccc(C(F)(F)F)cc2)[C@@H](C)CN([C@@H](C)CO)C(=O)c2cc(N(C)C)ccc2O1 the results were Xi reactivation -1.1, S100A4 inh HTS -19.2, RAD52 inh 2.1, RAD54 branch -0.3, CASP6 VEID inh 1.8 and AF4-AF9 inh 5.5.
`CN(CCO)C(=O)c1c(NC(=O)c2ccccc2)sc2c1CCCC2` gave Xi reactivation 0.2, S100A4 inh HTS -4.6, RAD52 inh -3.1, RAD54 branch -3.3, CASP6 VEID inh -1.4 and AF4-AF9 inh -3.0.
For C[C@H]1CNC(=O)[C@H](Cc2ccc(C(F)(F)F)cc2)CCn2nncc2COC1 the results were Xi reactivation 0.0.
`N=C1/C(=C\c2ccc(-c3cccc(C(=O)O)c3)o2)C(=O)N=C2SC=C(c3ccccc3)N12` gave Xi reactivation -0.1, S100A4 inh HTS 0.3, RAD52 inh -49.7, CASP6 VEID inh 49.5* and AF4-AF9 inh -0.9.
O=C1CC(C(=O)N2CCN(c3ccccn3)CC2)CN1Cc1ccccc1Cl (stereo not given) was read as Xi reactivation 0.3, S100A4 inh HTS 185.0*, RAD52 inh -1.6, RAD54 branch 13.7, CASP6 VEID inh 0.1 and AF4-AF9 inh 0.2.
For COC(=O)C1=C(O)/C(=C\c2ccc(CNS(=O)(=O)c3ccc(Cl)cc3)o2)N=C1C the results were Xi reactivation -0.1, S100A4 inh HTS -21.4, RAD52 inh -56.1, CASP6 VEID inh 49.1* and AF4-AF9 inh 3.4.
Screening C[C@@H]1CCCCO[C@@H](CN(C)C)[C@H](C)CN([C@H](C)CO)C(=O)c2cc(NC(=O)Nc3ccc(C(F)(F)F)cc3)ccc2O1 returned Xi reactivation -0.1, S100A4 inh HTS -5.4, RAD52 inh 50.0*, RAD54 branch 4.3, CASP6 VEID inh 1.1 and AF4-AF9 inh 6.6.
For COc1ccc(Nc2nc(N3CCN(S(C)(=O)=O)CC3)nc3ccccc23)c(OC)c1 the results were Xi reactivation -0.1, S100A4 inh HTS -1.9, RAD52 inh 0.4, RAD54 branch 10.3, CASP6 VEID inh -0.9 and AF4-AF9 inh -3.6.
C[C@@H]1CN([C@@H](C)CO)C(=O)c2cc(NC(=O)Nc3ccc(F)cc3)ccc2O[C@@H]1CN(C)CC1CCCCC1 was read as Xi reactivation 0.1, S100A4 inh HTS 13.3, RAD52 inh 10.5, RAD54 branch 1.6, CASP6 VEID inh -2.0 and AF4-AF9 inh 0.7.
For C[C@@H]1CCCCO[C@@H](CN(C)Cc2ccc(C(F)(F)F)cc2)[C@@H](C)CN([C@H](C)CO)C(=O)c2cc(N(C)C)ccc2O1 the results were Xi reactivation -1.1, S100A4 inh HTS 0.2, RAD52 inh -14.9, RAD54 branch 2.2, CASP6 VEID inh 0.6 and AF4-AF9 inh 18.4.
C[C@@H]1CN([C@H](C)CO)S(=O)(=O)c2ccc(-c3cccc(F)c3)cc2O[C@@H]1CN(C)C(=O)C1CC1 was read as Xi reactivation 0.0, S100A4 inh HTS 11.3, RAD52 inh 3.6, RAD54 branch -0.8 and AF4-AF9 inh 0.8.
Screening CCC1CCCCN1Cc1c(O)ccc2c(=O)c(-c3ccccc3OC)coc12 (stereo not given) returned Xi reactivation 0.2, S100A4 inh HTS -2.0, RAD52 inh -5.2, RAD54 branch -0.5, CASP6 VEID inh -0.9 and AF4-AF9 inh 29.1*.
For O=C1C2=C(c3ccccc31)[N+](=O)[C@@H]1CCCC[C@@H]1N2[O-] the results were S100A4 inh HTS 4.6, RAD52 inh -15.5, RAD54 branch -5.8, CASP6 VEID inh 63.4* and AF4-AF9 inh -37.5.
For NS(=O)(=O)c1ccc(N=Nc2c[nH]c(=O)c(O)c2)cc1 the results were Xi reactivation 0.1, S100A4 inh HTS -3.5, RAD52 inh -387.1, RAD54 branch -89.8, CASP6 VEID inh 88.7* and AF4-AF9 inh 7.3.
C=CC1=C(C(=O)O)N2C(=O)[C@@H](NC(=O)/C(=N\O)c3csc(N)n3)[C@H]2SC1 (stereo in doubt) was read as Xi reactivation 0.1, S100A4 inh HTS -4.1, RAD52 inh -28.2, RAD54 branch -3.0, CASP6 VEID inh 87.5* and AF4-AF9 inh -25.1.
`NC(=O)C1C(=O)c2ccccc2C1(C[N+](=O)[O-])c1ccccc1` (stereo not given) gave Xi reactivation 0.1, S100A4 inh HTS 4.5, RAD52 inh -12.7, RAD54 branch -24.8, CASP6 VEID inh 68.6* and AF4-AF9 inh -2.8.
C[C@@H]1CCCCO[C@H](CN(C)C)[C@@H](C)CN([C@H](C)CO)C(=O)c2cc(NC(=O)Nc3ccc(C(F)(F)F)cc3)ccc2O1 was read as Xi reactivation 0.1, S100A4 inh HTS -1.4, RAD52 inh 22.7, RAD54 branch -5.2, CASP6 VEID inh -0.9 and AF4-AF9 inh 1.6.
O=C(O)c1ccccc1NS(=O)(=O)c1ccc(NNC(=S)Nc2ccc(OC(F)F)cc2)c([N+](=O)[O-])c1 was read as Xi reactivation 0.4, S100A4 inh HTS 0.9, RAD52 inh -11.8, CASP6 VEID inh 18.5 and AF4-AF9 inh 27.4*.
CO[C@@H]1CN(C)C(=O)c2ccc(NC(=O)NC(C)C)cc2OC[C@H](C)N(C(=O)CN(C)C)C[C@H]1C was read as Xi reactivation 0.5, S100A4 inh HTS 14.6, RAD52 inh -2.5, RAD54 branch 4.1, CASP6 VEID inh -0.6 and AF4-AF9 inh -0.8.

Screens from PubChem BioAssay.
